This is an account of results in ChEMBL document CHEMBL4842338, “System-oriented optimization of multi-target 2,6-diaminopurine derivatives: Easily accessible broad-spectrum antivirals active against flaviviruses, influenza virus and SARS-CoV-2” (Eur J Med Chem, 2021).

A short description of data set [1]: Inhibition of full length ZIKA virus NS5 RNA dependent RNA polymerase incubated for 10 mins by picogreen staining based fluorescent analysis (Rvb= 1+/-0.2 uM).
The subject of data set [2] is Influenza A virus. The experiment in a line: Antiviral activity against Influenza A Puerto Rico/8/34/H1N1 infected in MDCK cells assessed as inhibition of viral replication measured in supernatants of infected cells after 24 hrs by hemagglutination assay. Type of data set: functional, organism-based. Particulars: A/Puerto Rico/8/1934(H1N1).
For a further data set, the target named is CDK9/cyclin T1 (Homo sapiens, UniProt P50750). Description: Inhibition of human full length CDK9/ His-tagged cT1 assessed as residual activity at 5 uM using CDKtide as a substrate in the presence of BSA incubated for 10 mins by scintillation counting analysis relative to control. Particulars: full length CDK9/His-tagged cyclin T1 complex, probe CDKtide, read-out: Activity. Format: protein-complex assay. The gist of the method: (§1)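 Compounds at fixed 5 μM; 10–50 ng kinase, substrate and NP-40/BSA per supplementary table, 10 μL at 30 °C for 10 min in low-binding tubes. Reactions spotted on filter, dried, scintillation counted. Mean ± SD of two independent experiments.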
CDK9/cyclin T1, sequence (O60563 whole entry): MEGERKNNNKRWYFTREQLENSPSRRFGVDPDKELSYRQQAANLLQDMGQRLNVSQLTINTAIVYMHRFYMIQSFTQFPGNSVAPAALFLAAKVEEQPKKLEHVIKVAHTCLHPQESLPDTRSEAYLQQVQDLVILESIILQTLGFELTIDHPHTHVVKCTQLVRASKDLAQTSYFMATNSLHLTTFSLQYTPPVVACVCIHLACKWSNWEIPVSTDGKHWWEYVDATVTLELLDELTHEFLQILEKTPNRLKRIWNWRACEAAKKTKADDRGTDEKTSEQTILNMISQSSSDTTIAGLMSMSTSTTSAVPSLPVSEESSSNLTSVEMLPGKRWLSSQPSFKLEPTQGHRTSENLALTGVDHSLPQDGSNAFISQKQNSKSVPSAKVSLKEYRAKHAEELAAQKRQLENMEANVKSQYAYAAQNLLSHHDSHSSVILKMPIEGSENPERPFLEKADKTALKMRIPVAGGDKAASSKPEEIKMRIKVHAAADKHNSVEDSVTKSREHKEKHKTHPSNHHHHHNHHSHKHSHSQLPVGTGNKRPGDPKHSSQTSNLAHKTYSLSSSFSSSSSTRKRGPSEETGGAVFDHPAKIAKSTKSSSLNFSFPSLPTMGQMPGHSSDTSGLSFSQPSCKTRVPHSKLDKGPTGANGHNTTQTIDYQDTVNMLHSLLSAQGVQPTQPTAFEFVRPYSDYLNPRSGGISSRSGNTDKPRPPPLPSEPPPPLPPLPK
CDK9/cyclin T1, sequence (P50750 whole entry): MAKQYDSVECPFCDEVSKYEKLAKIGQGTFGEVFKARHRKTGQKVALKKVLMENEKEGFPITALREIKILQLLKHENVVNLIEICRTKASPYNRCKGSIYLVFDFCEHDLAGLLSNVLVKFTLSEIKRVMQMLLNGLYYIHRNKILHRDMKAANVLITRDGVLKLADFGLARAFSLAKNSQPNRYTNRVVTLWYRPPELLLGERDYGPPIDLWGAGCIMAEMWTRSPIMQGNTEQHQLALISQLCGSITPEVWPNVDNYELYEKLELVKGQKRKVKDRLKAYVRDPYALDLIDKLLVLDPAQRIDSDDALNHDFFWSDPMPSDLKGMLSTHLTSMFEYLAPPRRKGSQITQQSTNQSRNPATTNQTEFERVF

Data set [3] can be described thus: Selectivity index, ratio of CC50 for MDCK cells to IC50 for Influenza A Puerto Rico/8/34/H1N1 infected in MDCK cells. Type of data set: toxicity, cell-based. The note with it: dog, read-out: Selectivity Index. The gist of the method: (§2)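 MDCK or A549 cells (2.5 × 10⁵/well) infected with A/Puerto Rico/8/34 H1N1 for 1 h at 37 °C, then washed. Compound (0.5–20 μM) added in 2% FBS medium for 24 h, with DMSO final ≤0.2%. Virus in supernatants read by hemagglutination. CC₅₀ by MTT (2 × 10⁴ cells/well, same concentrations, 24 h, absorbance 570 nm). SI = CC₅₀/IC₅₀.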

For the next data set, the system named is Zika virus. Description: Antiviral activity against Zika virus H/PF/2013 infected in pre-seeded Huh-7 cells assessed as inhibition of viral replication incubated for 72 hrs by immunodetection based secondary yield reduction assay. Type of data set: functional, organism-based. Particulars: H/PF/2013, Huh-7, 72 h.
Data set [4] can be described thus: Selectivity index, ratio of CC50 for human Huh-7 cells to IC50 for Dengue virus serotype 2 New Guinea C infected in pre-seeded Huh-7 cells assessed as inhibition of viral replication incubated for 72 hrs by immunodetection based secondary yield reduction assay. The note with it: read-out: Selectivity Index. Type of data set: toxicity, cell-based.
A further data set has as its system West Nile virus. Description: Antiviral activity against West Nile virus lineage 1 (Italy/2009) infected in pre-seeded Huh-7 cells assessed as inhibition of viral replication incubated for 48 hrs by immunodetection based direct yield reduction assay. Format: functional, organism-based. The note with it: West Nile virus, lineage 1 (Italy/2009), Huh-7, 48 h; read-out: IC50.

A short description of data set [5]: Selectivity index, ratio of CC50 for human Huh-7 cells to IC50 for Zika virus H/PF/2013 infected in pre-seeded Huh-7 cells assessed as inhibition of viral replication incubated for 72 hrs by immunodetection based secondary yield reduction assay. Particulars: read-out: Selectivity Index. Format: toxicity, cell-based.
Data set [6] is described as follows: Inhibition of Dengue virus 2 […] RNA dependent RNA polymerase incubated for 10 mins by picogreen staining based fluorescent analysis (Rvb= 0.27+/-0.03 uM). Set-up: species or system dengue virus type 2.
In data set [7] the target is PIK3CA (Phosphatidylinositol 4,5-bisphosphate 3-kinase catalytic subunit alpha isoform) (Homo sapiens, UniProt P42336). Description: Inhibition of human full length PIK3CA assessed as residual activity at 5 uM using PI:PS (1:3) as a substrate incubated for 10 mins by scintillation counting analysis relative to control. Particulars: full length PIK3CA enzyme, probe PI:PS (1:3), read-out: Activity. In outline:
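Radiometric kinase reaction with 10–50 ng enzyme and compound fixed at 5 μM, 10 μL at 30 °C for 10 min. Reactions spotted on filter and counted by scintillation. Residual activity is the mean ± SD of two independent experiments.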

For data set [8], the target named is Src (Proto-oncogene tyrosine-protein kinase Src) (Homo sapiens, UniProt P12931). The experiment in a line: Inhibition of human recombinant N terminal His6 tagged full length Src assessed as residual activity at 5 uM using KVEKIGEGTYGVVYK as a substrate in the presence of NP-40 incubated for 10 mins by scintillation counting analysis relative to control. Particulars: probe KVEKIGEGTYGVVYK, read-out: Activity. In outline: as §1
Src (Proto-oncogene tyrosine-protein kinase Src), sequence (P12931 2-536 limits assumed): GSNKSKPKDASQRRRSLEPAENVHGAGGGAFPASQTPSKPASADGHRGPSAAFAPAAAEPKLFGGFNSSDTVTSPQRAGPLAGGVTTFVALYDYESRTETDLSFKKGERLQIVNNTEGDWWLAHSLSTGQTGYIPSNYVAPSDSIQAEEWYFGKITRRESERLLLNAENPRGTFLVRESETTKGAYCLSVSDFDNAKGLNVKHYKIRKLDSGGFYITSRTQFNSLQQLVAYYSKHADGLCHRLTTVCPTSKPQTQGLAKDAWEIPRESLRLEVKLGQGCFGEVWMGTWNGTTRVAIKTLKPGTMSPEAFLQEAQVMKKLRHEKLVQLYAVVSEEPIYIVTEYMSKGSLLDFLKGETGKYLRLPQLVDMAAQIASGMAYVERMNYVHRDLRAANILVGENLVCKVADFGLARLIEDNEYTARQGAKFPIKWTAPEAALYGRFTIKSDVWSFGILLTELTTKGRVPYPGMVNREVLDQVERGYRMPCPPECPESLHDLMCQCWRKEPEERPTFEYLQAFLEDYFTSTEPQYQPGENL

Another data set deals with dengue virus type 2. The experiment in a line: Antiviral activity against Dengue virus serotype 2 New Guinea C infected in pre-seeded Huh-7 cells assessed as inhibition of viral replication incubated for 72 hrs by immunodetection based secondary yield reduction assay. Format: functional, organism-based. The note with it: Dengue virus, New Guinea C, Huh-7, 72 h; read-out: IC50.

Another data set deals with A549. The experiment in a line: Cytotoxicity against human A549 cells assessed as reduction in cell viability measured after 24 hrs by MTT assay. Type of data set: cell-based. Particulars: a549, 24 h.
Data set [9] concerns the target Abl (Tyrosine-protein kinase ABL1) (Homo sapiens, UniProt P00519). The experiment in a line: Inhibition of human recombinant N terminal His6 tagged Abl (27 to end residue) assessed as residual activity at 5 uM using KKGEAIYAADFA-NH2 as a substrate in the presence of NP-40 incubated for 10 mins by scintillation counting analysis relative to control. The note with it: probe KKGEAIYAADFA-NH2, read-out: Activity. The gist of the method:
as §1

The nature of data set [10]: Inhibition of DENV NS5-MTase domain using GpppA2'OMe-RNA74 as a substrate incubated for 30 mins by filter binding assay. Set-up: species or system dengue virus type 2. The gist of the method: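 MTase (1 μM) incubated with increasing inhibitor in 40 mM Tris-HCl pH 7.5, 5 mM DTT, 10 μM AdoMet ([3H]-labelled), 0.5 μM GpppA2′OMe-RNA74 substrate, 30 °C for 30 min; stopped in ice-cold 100 μM AdoHcy; DEAE filter binding, scintillation counting.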

Data set [11] in a line: Selectivity index, ratio of CC50 for human Huh-7 cells to IC50 for West Nile virus lineage 1 (Italy/2009) infected in pre-seeded Huh-7 cells assessed as inhibition of viral replication incubated for 48 hrs by immunodetection based direct yield reduction assay. The note with it: read-out: Selectivity Index. Format: toxicity, cell-based. In outline: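 Direct yield reduction in Huh7 cells (7000/well), infected with 50 TCID₅₀ of DENV or ZIKV, or 25 TCID₅₀ of WNV. Adsorption 1 h at 37 °C, then virus removed and serial compound dilutions added. Incubated 72 h (DENV, ZIKV) or 48 h (WNV). Viral antigen immunodetected on the monolayer. IC₅₀ by non-linear regression, mean of three experiments. SI = CC₅₀ (Huh7, CellTiter-Glo luminescence)/IC₅₀.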

The target of data set [12] is Fyn (Tyrosine-protein kinase Fyn) (Homo sapiens, UniProt P06241). The experiment in a line: Inhibition of human recombinant N terminal His6 tagged full length Fyn assessed as residual activity at 5 uM using […] as a substrate in the presence of NP-40 incubated for 10 mins by scintillation counting analysis relative to control. Particulars: probe […], read-out: Activity. In outline: as §1
Fyn (Tyrosine-protein kinase Fyn), sequence (P06241 whole entry): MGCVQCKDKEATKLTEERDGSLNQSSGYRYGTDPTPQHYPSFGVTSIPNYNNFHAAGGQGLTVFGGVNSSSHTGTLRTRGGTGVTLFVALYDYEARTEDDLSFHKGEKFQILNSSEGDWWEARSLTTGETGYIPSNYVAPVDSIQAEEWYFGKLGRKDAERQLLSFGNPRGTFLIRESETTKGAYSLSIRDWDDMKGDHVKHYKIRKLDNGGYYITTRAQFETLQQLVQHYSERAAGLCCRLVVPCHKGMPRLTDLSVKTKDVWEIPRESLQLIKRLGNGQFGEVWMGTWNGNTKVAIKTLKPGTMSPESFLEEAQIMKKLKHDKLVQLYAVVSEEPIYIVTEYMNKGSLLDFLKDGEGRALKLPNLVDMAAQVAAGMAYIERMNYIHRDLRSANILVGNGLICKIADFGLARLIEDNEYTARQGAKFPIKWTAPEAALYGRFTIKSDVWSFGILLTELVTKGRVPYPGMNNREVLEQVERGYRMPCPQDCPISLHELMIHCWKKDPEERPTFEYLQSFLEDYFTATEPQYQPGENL

The next data set concerns MDCK. Description: Cytotoxicity against MDCK cells assessed as reduction in cell viability measured after 24 hrs by MTT assay. Type of data set: cell-based, Canis lupus familiaris. Particulars: dog, mdck, 24 h. In general terms: Tetrazolium assays rely on reduction of a dye to a coloured formazan, in cell work by metabolically active cells.
In data set [13] the test system is Influenza A virus. Description: Antiviral activity against Influenza A Puerto Rico/8/34/H1N1 infected in human A549 cells assessed as inhibition of viral replication after 24 hrs by hemagglutination assay. Format: functional, organism-based. The note with it: A/Puerto Rico/8/1934(H1N1), A549, 24 h.
Data set [14] is described as follows: Antioxidant activity assessed as inhibition of ABTS radical scavenging activity at 10 uM to 1 mM measured after 10 mins. Type of data set: functional. The gist of the method:
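ABTS radical solution diluted in ethanol (1:100) to A734 0.70; 3.0 mL mixed with 30 μL sample in DMSO at 10 μM–1 mM; A734 read after exactly 10 min; ascorbic acid reference; % scavenging = (A0−As)/A0×100.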

In another data set the test system is Huh-7. The experiment in a line: Cytotoxicity against human Huh-7 cells assessed as reduction in cell viability by Celltiter-Glo luminescent cell viability assay. Type of data set: cell-based. The note with it: huh-7. The gist of the method: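 Compound-exposed cells assessed by CellTiter-Glo luminescence versus DMSO control; CC50 from dose-response.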
For orientation: In ATP-based viability assays light output follows the ATP content of the culture.

Data set [15] can be described thus: Inhibition of full length Dengue virus 2 NS5 RNA dependent RNA polymerase incubated for 10 mins by picogreen staining based fluorescent analysis (Rvb= 0.32+/-0.05 uM). Set-up: species or system dengue virus type 2.
Data set [16] in a line: Selectivity index, ratio of CC50 for human A549 cells to IC50 for Influenza A Puerto Rico/8/34/H1N1 infected in human A549 cells. The note with it: read-out: Selectivity Index. Type of data set: toxicity, cell-based. The gist of the method: as §2
Data set [17] is described as follows: Inhibition of full length ZIKV NS5-MTase domain using 7MeGpppAC4 as a substrate incubated for 30 mins by filter binding assay. Set-up: species or system Zika virus.

Activity calls are given as the source filed them. No cut-off for these calls is given here.

PIK3CA (Phosphatidylinositol 4,5-bisphosphate 3-kinase catalytic subunit alpha isoform), sequence (P42336 whole entry, canonical isoform): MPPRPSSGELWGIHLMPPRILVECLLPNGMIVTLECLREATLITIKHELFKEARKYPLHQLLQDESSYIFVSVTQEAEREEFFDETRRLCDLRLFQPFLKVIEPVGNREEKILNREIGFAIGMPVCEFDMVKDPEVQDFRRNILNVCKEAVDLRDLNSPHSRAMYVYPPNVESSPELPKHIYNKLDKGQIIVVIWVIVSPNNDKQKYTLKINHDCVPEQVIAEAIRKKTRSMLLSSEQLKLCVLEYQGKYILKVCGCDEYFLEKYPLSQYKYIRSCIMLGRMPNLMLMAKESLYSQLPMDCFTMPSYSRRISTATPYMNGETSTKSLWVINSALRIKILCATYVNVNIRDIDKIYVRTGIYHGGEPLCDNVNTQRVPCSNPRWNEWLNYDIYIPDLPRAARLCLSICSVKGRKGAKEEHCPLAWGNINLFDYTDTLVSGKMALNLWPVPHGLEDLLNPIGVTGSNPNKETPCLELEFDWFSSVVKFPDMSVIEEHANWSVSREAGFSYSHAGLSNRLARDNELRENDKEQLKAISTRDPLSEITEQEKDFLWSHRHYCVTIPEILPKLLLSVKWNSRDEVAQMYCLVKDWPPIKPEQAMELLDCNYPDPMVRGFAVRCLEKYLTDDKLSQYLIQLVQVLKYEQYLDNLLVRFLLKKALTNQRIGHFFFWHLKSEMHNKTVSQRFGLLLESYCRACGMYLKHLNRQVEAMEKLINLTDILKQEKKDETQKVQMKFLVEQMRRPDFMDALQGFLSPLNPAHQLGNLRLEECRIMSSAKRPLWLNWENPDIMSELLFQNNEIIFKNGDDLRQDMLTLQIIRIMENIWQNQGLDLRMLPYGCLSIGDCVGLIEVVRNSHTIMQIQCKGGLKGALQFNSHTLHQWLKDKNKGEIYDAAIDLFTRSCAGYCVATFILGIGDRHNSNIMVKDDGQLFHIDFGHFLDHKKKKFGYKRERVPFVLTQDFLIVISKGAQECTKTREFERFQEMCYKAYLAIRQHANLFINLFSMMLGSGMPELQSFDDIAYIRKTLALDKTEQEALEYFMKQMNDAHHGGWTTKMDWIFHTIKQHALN
Abl (Tyrosine-protein kinase ABL1), sequence (P00519 whole entry): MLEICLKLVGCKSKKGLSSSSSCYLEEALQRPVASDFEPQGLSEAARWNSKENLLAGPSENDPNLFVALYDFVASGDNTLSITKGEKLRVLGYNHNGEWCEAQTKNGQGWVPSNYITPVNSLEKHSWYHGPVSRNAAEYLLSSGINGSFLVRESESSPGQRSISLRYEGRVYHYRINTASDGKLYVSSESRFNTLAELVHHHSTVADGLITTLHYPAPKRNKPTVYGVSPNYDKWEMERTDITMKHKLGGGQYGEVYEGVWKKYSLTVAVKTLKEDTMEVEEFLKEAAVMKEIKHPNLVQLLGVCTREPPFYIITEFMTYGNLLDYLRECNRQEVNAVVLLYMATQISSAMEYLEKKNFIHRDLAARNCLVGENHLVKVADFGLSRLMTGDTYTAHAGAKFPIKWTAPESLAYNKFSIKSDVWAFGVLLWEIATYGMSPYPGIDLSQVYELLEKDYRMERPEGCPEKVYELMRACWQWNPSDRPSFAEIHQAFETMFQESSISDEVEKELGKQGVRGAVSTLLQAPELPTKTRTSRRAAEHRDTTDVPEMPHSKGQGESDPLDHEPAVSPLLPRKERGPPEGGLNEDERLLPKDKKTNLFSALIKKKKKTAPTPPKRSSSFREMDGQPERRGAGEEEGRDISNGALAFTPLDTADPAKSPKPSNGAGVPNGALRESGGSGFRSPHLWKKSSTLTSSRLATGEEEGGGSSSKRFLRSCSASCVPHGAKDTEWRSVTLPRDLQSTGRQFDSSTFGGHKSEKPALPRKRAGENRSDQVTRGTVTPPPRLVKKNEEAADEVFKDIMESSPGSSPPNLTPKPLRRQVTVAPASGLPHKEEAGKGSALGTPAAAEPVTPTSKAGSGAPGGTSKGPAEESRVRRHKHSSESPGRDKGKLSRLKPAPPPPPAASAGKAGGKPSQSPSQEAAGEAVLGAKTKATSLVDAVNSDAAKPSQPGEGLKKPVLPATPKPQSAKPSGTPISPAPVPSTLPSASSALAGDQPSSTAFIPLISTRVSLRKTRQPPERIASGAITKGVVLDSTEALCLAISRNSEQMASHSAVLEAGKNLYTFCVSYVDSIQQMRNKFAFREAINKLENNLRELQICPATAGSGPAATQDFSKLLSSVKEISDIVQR

Usually IC50 stands for the midpoint of a concentration-inhibition curve. As a reminder, the CC50 is the concentration at which the toxic effect on the cells reaches its halfway point. As to `Fc1cccc(NNc2nc(NCCOc3ccccc3)nc3[nH]cnc23)c1`, the IC50 in data set [1] was 105 µM; in the data set on Influenza A virus [2] it was 6.3 µM; in the data set on Zika virus, 2.4 µM; with West Nile virus, 1.1 µM; in data set [6], more than 100 µM; with dengue virus type 2, 3.4 µM. Moreover, the half-maximal inhibitory concentration (IC50) result is “Not Active” in data set [10], 14.9 µM in the data set with Influenza A virus [13], 153 µM in data set [15] and “Not Active” in data set [17]. For the same compound, the activity at 10 min, 5 µM at CDK9/cyclin T1 was 88%; in data set [7] it was 77%; in [8] it was 84%; in [9], 67%; in [12], more than 98%. The selectivity ratio in data set [3] was more than 5.3; in data set [16], 3.5. Moreover, the results for the selectivity ratio at 72 h in [4] and in data set [5] were 6 and 8, respectively. For the same compound, the CC50 is 52.4 µM in the data set on A549, 136 µM in the data set on MDCK and 20 µM in the data set on Huh-7. The selectivity ratio at 48 h in data set [11] was found to be 18. Moreover, in data set [14], the Activity result is “Active”.
